Article PMC9933479 (ACS Omega, 2023)

Columns and labels:
Experiment in all cases: MTT assay, cytotoxicity/growth inhibition
[1] = system: HCT-116 (colon carcinoma); format: cell-based; conditions: Homo sapiens; for inhibition at 20 µM: HCT-116, 48 h, read-out: Cytotoxic Activity (% Growth Inhibition); for IC50: HCT-116
Summary of the method: (§1)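 Cells were grown in RPMI (A549, HCT-116, PC-3) or DMEM (MCF-7) with 10% FBS at 37 °C and 5% CO2. Seeding per well was […] and PC-3 8 × 10^4 cells. […] MTT 250 μg/mL, 4 h; DMSO; A570; triplicate; mean ± SE.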

A549 (lung carcinoma) = format: cell-based, human; conditions: for inhibition at 20 µM / IC50: Homo sapiens; for inhibition at 20 µM: A549, 48 h, read-out: Cytotoxic Activity (% Growth Inhibition), A549, 20 μM concentration, MTT, 48 h; for IC50: A549; for Cytotoxic Activity (% Growth Inhibition): A549, 20 μM concentration, MTT, 48 h, 20 µM
Summary of the method: as §1

[2] = system: PC-3 (prostate carcinoma); format: cell-based; conditions: Homo sapiens; for inhibition at 20 µM: 48 h, read-out: Cytotoxic Activity (% Growth Inhibition)
Summary of the method: as §1

MCF-7 (breast carcinoma) = format: cell-based; conditions: Homo sapiens; for inhibition at 20 µM: MCF7, 48 h, read-out: Cytotoxic Activity (% Growth Inhibition); for IC50: MCF7
Summary of the method: as §1

Row | SMILES | inhibition at 20 µM [1] [%] | inhibition at 20 µM (A549 (lung carcinoma)) [%] | inhibition at 20 µM [2] [%] | inhibition at 20 µM (MCF-7 (breast carcinoma)) [%] | IC50 [1] [µM] | IC50 (A549 (lung carcinoma)) [µM] | IC50 [2] [µM] | IC50 (MCF-7 (breast carcinoma)) [µM] | Cytotoxic Activity (% Growth Inhibition) (A549 (lung carcinoma)) [%]
1 | C[C@]1(CO)C2CC=C(COC(=O)c3cccc(C(F)(F)F)c3)[C@@H](/C=C/C3=CCOC3=O)[C@]2(C)CC[C@H]1O (stereo partly drawn) [Compound 9h, ((1S,5R,6R,8aR)-6-Hydroxy-5-(hydroxymethyl)-5,8a-dimethyl-1-((E)-2-(2-oxo-2,5-dihydrofuran-3-yl)vinyl)-1,4,4a,5,6,7,8,8a-octahydronaphthalen-2-yl)methyl 3-(Trifluoromethyl)benzoate] | 3.31 ± 0.13 | 28.81 ± 0.03 | 29 ± 1.4 | 30.4 ± 0.36 | – | – | – | – | –
2 | C[C@]1(CO)C2CC=C(COC(=O)c3cccc(I)c3)[C@@H](/C=C/C3=CCOC3=O)[C@]2(C)CC[C@H]1O (stereo partly drawn) [Compound 9f, ((1S,5R,6R,8aR)-6-Hydroxy-5-(hydroxymethyl)-5,8a-dimethyl-1-((E)-2-(2-oxo-2,5-dihydrofuran-3-yl)vinyl)-1,4,4a,5,6,7,8,8a-octahydronaphthalen-2-yl)methyl 3-Iodobenzoate] | 0 | 58 ± 0.15 | 49 ± 1 | 21.75 ± 0.06 | – | – | – | – | –
3 | COc1ccc(C(=O)OCC2=CCC3[C@](C)(CO)[C@H](O)CC[C@@]3(C)[C@@H]2/C=C/C2=CCOC2=O)cc1Cl (stereo partly drawn) [Compound 9l, ((1S,5R,6R,8aR)-6-Hydroxy-5-(hydroxymethyl)-5,8a-dimethyl-1-((E)-2-(2-oxo-2,5-dihydrofuran-3-yl)vinyl)-1,4,4a,5,6,7,8,8a-octahydronaphthalen-2-yl)methyl 3-Chloro-4-methoxybenzoate] | 27.5 ± 0.94 | 3.3 ± 0.63 | 71.4 ± 0.56 | 47 ± 0.24 | > 20 | > 20 | 5.7 | 17.8 | –
4 | C[C@@]12COC(c3ccccc3)O[C@@H]1CC[C@]1(C)C2CC=C(COC(=O)c2ccoc2)[C@H]1/C=C/C1=CCOC1=O (stereo partly drawn) [Compound 8g, ((4aR,6aR,7S,10bR)-6a,10b-Dimethyl-7-((E)-2-(2-oxo-2,5-dihydrofuran-3-yl)vinyl)-3-phenyl-4a,5,6,6a,7,10,10a,10b-octahydro-1H-naphtho[2,1-d][1,3]dioxin-8-yl)methyl Furan-3-carboxylate] | 0 | 40.95 ± 0.39 | 25 ± 0.58 | 0 | – | – | – | – | –
5 | C[C@@]12COC(c3ccccc3)O[C@@H]1CC[C@]1(C)C2CC=C(COC(=O)c2cccc(F)c2)[C@H]1/C=C/C1=CCOC1=O (stereo partly drawn) [Compound 8c, ((4aR,6aR,7S,10bR)-6a,10b-Dimethyl-7-((E)-2-(2-oxo-2,5-dihydrofuran-3-yl)vinyl)-3-phenyl-4a,5,6,6a,7,10,10a,10b-octahydro-1H-naphtho[2,1-d][1,3]dioxin-8-yl)methyl 3-Fluorobenzoate] | 19.3 ± 0.37 | 41.7 ± 0.45 | 0 | 2.06 ± 0.04 | – | – | – | – | –
6 | C[C@@]12COC(c3ccccc3)O[C@@H]1CC[C@]1(C)C2CC=C(COC(=O)Cc2ccc(F)cc2)[C@H]1/C=C/C1=CCOC1=O (stereo partly drawn) [Compound 8p, ((4aR,6aR,7S,10bR)-6a,10b-Dimethyl-7-((E)-2-(2-oxo-2,5-dihydrofuran-3-yl)vinyl)-3-phenyl-4a,5,6,6a,7,10,10a,10b-octahydro-1H-naphtho[2,1-d][1,3]dioxin-8-yl)methyl 2-(4-Fluorophenyl)acetate] | 20.6 ± 0.95 | 17 ± 1.7 | 77 ± 0.86 | 0 | > 20 | > 20 | 8 | > 20 | –
7 | C[C@]1(CO)C2CC=C(COC(=O)Cc3ccc(Cl)cc3)[C@@H](/C=C/C3=CCOC3=O)[C@]2(C)CC[C@H]1O (stereo partly drawn) [Compound 9q, ((1S,5R,6R,8aR)-6-Hydroxy-5-(hydroxymethyl)-5,8a-dimethyl-1-((E)-2-(2-oxo-2,5-dihydrofuran-3-yl)vinyl)-1,4,4a,5,6,7,8,8a-octahydronaphthalen-2-yl)methyl 2-(4-Chlorophenyl)acetate] | 19.3 ± 0.97 | 47.2 ± 0.85 | 38 ± 0.96 | 28 ± 0.87 | – | – | – | – | –
8 | C[C@@]12COC(c3ccccc3)O[C@@H]1CC[C@]1(C)C2CC=C(COC(=O)c2ccccc2C(F)(F)F)[C@H]1/C=C/C1=CCOC1=O (stereo partly drawn) [Compound 8n, ((4aR,6aR,7S,10bR)-6a,10b-Dimethyl-7-((E)-2-(2-oxo-2,5-dihydrofuran-3-yl)vinyl)-3-phenyl-4a,5,6,6a,7,10,10a,10b-octahydro-1H-naphtho[2,1-d][1,3]dioxin-8-yl)methyl 2-(Trifluoromethyl)benzoate] | 31.3 ± 0.89 | 18 ± 1.4 | 55 ± 0.56 | 55 ± 0.69 | – | – | – | – | –
9 | C[C@@]12COC(c3ccccc3)O[C@@H]1CC[C@]1(C)C2CC=C(COC(=O)Cc2ccc(I)cc2)[C@H]1/C=C/C1=CCOC1=O (stereo partly drawn) [Compound 8r, ((4aR,6aR,7S,10bR)-6a,10b-Dimethyl-7-((E)-2-(2-oxo-2,5-dihydrofuran-3-yl)vinyl)-3-phenyl-4a,5,6,6a,7,10,10a,10b-octahydro-1H-naphtho[2,1-d][1,3]dioxin-8-yl)methyl 2-(4-Iodophenyl)acetate] | 22.1 ± 0.58 | 2.9 ± 0.69 | 77 ± 0.48 | 42 ± 0.69 | > 20 | > 20 | 5.8 | > 20 | –
10 | COc1cc(C(=O)OCC2=CCC3[C@]4(C)COC(c5ccccc5)O[C@@H]4CC[C@@]3(C)[C@@H]2/C=C/C2=CCOC2=O)cc(OC)c1OC (stereo partly drawn) [Compound 8k, ((4aR,6aR,7S,10bR)-6a,10b-Dimethyl-7-((E)-2-(2-oxo-2,5-dihydrofuran-3-yl)vinyl)-3-phenyl-4a,5,6,6a,7,10,10a,10b-octahydro-1H-naphtho[2,1-d][1,3]dioxin-8-yl)methyl 3,4,5-Trimethoxybenzoate] | 50 ± 0.62 | 20.4 ± 0.73 | 5.6 ± 0.59 | 46 ± 0.77 | – | – | – | – | –
11 | C[C@]1(CO)C2CC=C(COC(=O)c3ccc(Br)cc3F)[C@@H](/C=C/C3=CCOC3=O)[C@]2(C)CC[C@H]1O (stereo partly drawn) [Compound 9m, ((1S,5R,6R,8aR)-6-Hydroxy-5-(hydroxymethyl)-5,8a-dimethyl-1-((E)-2-(2-oxo-2,5-dihydrofuran-3-yl)vinyl)-1,4,4a,5,6,7,8,8a-octahydronaphthalen-2-yl)methyl 4-Bromo-2-fluorobenzoate] | 23.1 ± 0.84 | 14.9 ± 0.24 | 78.9 ± 0.96 | 8 ± 0.85 | > 20 | > 20 | 7.6 | > 20 | –
12 | C=C1CC[C@@H]2[C@](C)(CO)[C@H](O)CC[C@@]2(C)[C@@H]1C/C=C1/C(=O)OC[C@H]1O [Compound 1, Andrographolide, reference compound] | 4.86 ± 0.25 | 21 | 0 | 42.93 ± 0.05 | > 20 | > 20 | > 20 | > 20 | 21.64 ± 0.22
13 | C[C@@]12COC(c3ccccc3)O[C@@H]1CC[C@]1(C)C2CC=C(COC(=O)c2ccccc2)[C@H]1/C=C/C1=CCOC1=O (stereo partly drawn) [Compound 8a, ((4aR,6aR,7S,10bR)-6a,10b-Dimethyl-7-((E)-2-(2-oxo-2,5-dihydrofuran-3-yl)vinyl)-3-phenyl-4a,5,6,6a,7,10,10a,10b-octahydro-1H-naphtho[2,1-d][1,3]dioxin-8-yl)methyl Benzoate] | 21.12 ± 0.19 | 72 | 0 | 9.68 ± 0.14 | > 20 | 10.6 | > 20 | > 20 | 72.82 ± 0.05
14 | C[C@]1(CO)C2CC=C(COC(=O)Cc3ccc(I)cc3)[C@@H](/C=C/C3=CCOC3=O)[C@]2(C)CC[C@H]1O (stereo partly drawn) [Compound 9r, ((1S,5R,6R,8aR)-6-Hydroxy-5-(hydroxymethyl)-5,8a-dimethyl-1-((E)-2-(2-oxo-2,5-dihydrofuran-3-yl)vinyl)-1,4,4a,5,6,7,8,8a-octahydronaphthalen-2-yl)methyl 2-(4-Iodophenyl)acetate] | 27.2 ± 0.48 | 2.4 ± 0.19 | 10.6 ± 0.22 | 12 ± 0.96 | – | – | – | – | –
15 | C[C@@]12COC(c3ccccc3)O[C@@H]1CC[C@]1(C)C2CC=C(COC(=O)c2cccc(Cl)c2)[C@H]1/C=C/C1=CCOC1=O (stereo partly drawn) [Compound 8d, ((4aR,6aR,7S,10bR)-6a,10b-Dimethyl-7-((E)-2-(2-oxo-2,5-dihydrofuran-3-yl)vinyl)-3-phenyl-4a,5,6,6a,7,10,10a,10b-octahydro-1H-naphtho[2,1-d][1,3]dioxin-8-yl)methyl 3-Chlorobenzoate] | 0 | 30.11 ± 0.11 | 0 | 2.4 ± 0.084 | – | – | – | – | –
16 | Cc1cccc(C(=O)OCC2=CCC3[C@](C)(CO)[C@H](O)CC[C@@]3(C)[C@@H]2/C=C/C2=CCOC2=O)c1 (stereo partly drawn) [Compound 9i, ((1S,5R,6R,8aR)-6-Hydroxy-5-(hydroxymethyl)-5,8a-dimethyl-1-((E)-2-(2-oxo-2,5-dihydrofuran-3-yl)vinyl)-1,4,4a,5,6,7,8,8a-octahydronaphthalen-2-yl)methyl 3-Methylbenzoate] | 0 | 21.4 ± 0.42 | 0 | 2.09 ± 0.07 | – | – | – | – | –
